Laboratory results from BindingDB's records for doi:10.1016/j.bmcl.2007.06.010 (Institut Henri Beaufour, 2007).

Target: Melanocortin receptor 4 (Homo sapiens, UniProt P32245)
Test: Displacement of [125I]NDP-alphaMSH from human melanocortin 4 receptor expressed in CHOK1 cells
In short: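 Membranes from CHO-K1 cells stably expressing human MC1, MC3, MC4 or MC5 receptor, 1–10 µg protein/well, in 50 mM Tris-HCl pH 7.4 with 0.2% BSA, 5 mM MgCl2, 1 mM CaCl2, 0.1 mg/mL bacitracin. Incubated with increasing test compound and 0.1–0.3 nM [125I]NDP-α-MSH, 90–120 min at 37 °C depending on subtype. Filtration on PEI-presoaked GF/C filters, cold buffer washes, radioactivity counted; nonlinear regression; three independent measurements.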

Chain of Melanocortin receptor 4 (P32245 whole entry): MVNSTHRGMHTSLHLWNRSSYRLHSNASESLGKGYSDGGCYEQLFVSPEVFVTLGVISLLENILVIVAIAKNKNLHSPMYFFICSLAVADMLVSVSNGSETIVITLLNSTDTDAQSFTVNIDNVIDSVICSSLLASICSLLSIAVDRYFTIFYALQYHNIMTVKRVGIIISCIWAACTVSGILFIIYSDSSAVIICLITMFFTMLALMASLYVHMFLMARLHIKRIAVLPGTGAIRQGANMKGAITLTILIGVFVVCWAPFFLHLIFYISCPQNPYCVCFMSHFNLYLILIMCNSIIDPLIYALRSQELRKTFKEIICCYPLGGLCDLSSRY

Ki: 17 nM
SMILES: CC(C)CCN(CCC(C)C)C(=O)c1ccc2nc(NCc3ccccc3)n(CCCN3CCCCC3)c2c1 [2-(benzylamino)-N,N-diisopentyl-3-(3-(piperidin-1-yl)propyl)-3H-benzo[d]imidazole-5-carboxamide]
